ChEMBL document CHEMBL1165965, “Synthesis and structure-activity relationships of 1,2,3,4-tetrahydropyrido[2,3-b]pyrazines as potent and selective inhibitors of the anaplastic lymphoma kinase” (Bioorg Med Chem, 2010)

Tests used:
[1] = molecular target: Proto-oncogene tyrosine-protein kinase Src (Homo sapiens) (UniProt P12931); test: Inhibition of SRC at 1 uM
[2] = molecular target: STE20-like serine/threonine-protein kinase (Homo sapiens) (UniProt Q9H2G2); test: Inhibition of SLK at 1 uM
[3] = molecular target: T1, Serine/threonine-protein kinase PLK4 (Homo sapiens) (UniProt O00444); test: Inhibition of PLK4 at 1 uM
T1 sequence (whole entry): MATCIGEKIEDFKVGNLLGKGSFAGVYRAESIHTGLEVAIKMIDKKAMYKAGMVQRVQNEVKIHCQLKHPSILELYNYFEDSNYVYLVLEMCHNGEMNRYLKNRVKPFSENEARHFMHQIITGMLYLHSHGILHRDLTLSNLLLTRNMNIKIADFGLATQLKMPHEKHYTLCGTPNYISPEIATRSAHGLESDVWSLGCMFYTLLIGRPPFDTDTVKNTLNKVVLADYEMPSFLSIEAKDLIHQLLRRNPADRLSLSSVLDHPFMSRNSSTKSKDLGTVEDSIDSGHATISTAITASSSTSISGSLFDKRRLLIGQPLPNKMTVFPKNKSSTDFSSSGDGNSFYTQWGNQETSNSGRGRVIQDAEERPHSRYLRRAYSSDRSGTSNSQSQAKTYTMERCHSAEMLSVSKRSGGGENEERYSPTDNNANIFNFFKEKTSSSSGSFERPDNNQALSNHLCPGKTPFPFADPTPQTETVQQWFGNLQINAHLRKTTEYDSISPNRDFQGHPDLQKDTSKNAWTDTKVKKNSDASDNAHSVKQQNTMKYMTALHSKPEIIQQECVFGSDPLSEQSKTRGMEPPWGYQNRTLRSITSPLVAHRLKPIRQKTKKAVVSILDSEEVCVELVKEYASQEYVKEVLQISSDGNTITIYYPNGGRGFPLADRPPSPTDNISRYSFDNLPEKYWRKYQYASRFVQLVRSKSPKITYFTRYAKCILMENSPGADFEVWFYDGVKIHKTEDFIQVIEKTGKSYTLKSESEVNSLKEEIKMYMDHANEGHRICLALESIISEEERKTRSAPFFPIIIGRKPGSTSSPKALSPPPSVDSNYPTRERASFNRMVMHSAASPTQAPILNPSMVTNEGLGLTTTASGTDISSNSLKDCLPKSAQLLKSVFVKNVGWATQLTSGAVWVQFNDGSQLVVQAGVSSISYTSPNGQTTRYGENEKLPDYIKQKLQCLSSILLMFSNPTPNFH

[4] = molecular target: ALK tyrosine kinase receptor (Homo sapiens, UniProt Q9UM73); test: Inhibition of ALK at 1 uM
[5] = molecular target: Mitogen-activated protein kinase kinase kinase 10 (Homo sapiens) (UniProt Q02779); test: Inhibition of MLK2 at 1 uM
In short: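 Kinase-panel screen using KINOMEscan technology, with 250–400 kinases per panel. Each compound was tested at a single concentration, and inhibition of each kinase was recorded. Selectivity was summarised as S(90), the fraction of kinases inhibited by more than 90%.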

[6] = molecular target: Death-associated protein kinase 3 (Homo sapiens) (UniProt O43293); test: Inhibition of DAPK3 at 1 uM
In short: (§1)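 Single-concentration screen using Ambit Bioscience KINOMEscan technology across a panel of 250–400 kinases. Per-kinase inhibition from this screen was summarized as S(90), the fraction of kinases inhibited by more than 90%.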

[7] = molecular target: MAP kinase-interacting serine/threonine-protein kinase 1 (Homo sapiens) (UniProt Q9BUB5); test: Inhibition of MKNK1 at 1 uM
[8] = molecular target: Ephrin type-A receptor 5 (Homo sapiens) (UniProt P54756); test: Inhibition of EPHA5 at 1 uM; in short: as §1
[9] = tested on: Epidermal growth factor receptor (Homo sapiens), P00533 [G719C]; test: Inhibition of EGFR G719C mutant at 1 uM; assay type: protein assay; in short: as §1
[10] = molecular target: Tyrosine-protein kinase Srms (Homo sapiens) (UniProt Q9H3Y6); test: Inhibition of SRMS at 1 uM
[11] = molecular target: T2, Membrane-associated tyrosine- and threonine-specific cdc2-inhibitory kinase (Homo sapiens) (UniProt Q99640); test: Inhibition of PKMYT1 at 1 uM
T2 sequence (whole entry): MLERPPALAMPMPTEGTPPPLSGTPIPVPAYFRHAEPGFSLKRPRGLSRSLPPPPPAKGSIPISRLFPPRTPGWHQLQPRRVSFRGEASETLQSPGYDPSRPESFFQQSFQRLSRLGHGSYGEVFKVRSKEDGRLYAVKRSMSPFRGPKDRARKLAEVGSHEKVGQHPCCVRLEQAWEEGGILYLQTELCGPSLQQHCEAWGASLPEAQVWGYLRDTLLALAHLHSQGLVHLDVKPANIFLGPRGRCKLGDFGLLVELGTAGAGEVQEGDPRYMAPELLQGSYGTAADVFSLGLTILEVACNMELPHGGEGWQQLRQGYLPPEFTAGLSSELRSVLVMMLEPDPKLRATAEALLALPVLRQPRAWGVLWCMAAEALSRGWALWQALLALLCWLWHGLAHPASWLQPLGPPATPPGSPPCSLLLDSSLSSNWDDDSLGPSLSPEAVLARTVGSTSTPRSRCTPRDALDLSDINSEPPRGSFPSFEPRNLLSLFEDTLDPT

[12] = molecular target: Serine/threonine-protein kinase/endoribonuclease IRE1 (Homo sapiens) (UniProt O75460); test: Inhibition of ERN1 at 1 uM
[13] = molecular target: T3, Aurora kinase A (Homo sapiens) (UniProt O14965); test: Inhibition of AURKA at 1 uM
T3 sequence (whole entry): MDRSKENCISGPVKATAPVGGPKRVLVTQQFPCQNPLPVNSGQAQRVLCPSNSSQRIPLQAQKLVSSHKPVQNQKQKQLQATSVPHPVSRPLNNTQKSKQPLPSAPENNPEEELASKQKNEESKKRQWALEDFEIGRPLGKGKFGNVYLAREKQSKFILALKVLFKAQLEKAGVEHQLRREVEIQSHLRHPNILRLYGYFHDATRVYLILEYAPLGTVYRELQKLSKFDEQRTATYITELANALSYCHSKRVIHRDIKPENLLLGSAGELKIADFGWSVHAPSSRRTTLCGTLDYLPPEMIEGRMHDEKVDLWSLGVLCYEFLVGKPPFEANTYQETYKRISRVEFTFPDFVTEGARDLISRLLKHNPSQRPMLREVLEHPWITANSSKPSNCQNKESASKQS
In short: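 Ambit KINOMEscan screen at a single concentration across a 250–400 kinase panel, recorded as percent inhibition. Selectivity was expressed as S(90), the fraction of kinases inhibited >90%.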

[14] = molecular target: Serine/threonine-protein kinase PAK 5 (Homo sapiens) (UniProt Q9P286); test: Inhibition of PAK7 at 1 uM
Serine/threonine-protein kinase PAK 5 (Homo sapiens), sequence (Q9P286 whole entry, looked up): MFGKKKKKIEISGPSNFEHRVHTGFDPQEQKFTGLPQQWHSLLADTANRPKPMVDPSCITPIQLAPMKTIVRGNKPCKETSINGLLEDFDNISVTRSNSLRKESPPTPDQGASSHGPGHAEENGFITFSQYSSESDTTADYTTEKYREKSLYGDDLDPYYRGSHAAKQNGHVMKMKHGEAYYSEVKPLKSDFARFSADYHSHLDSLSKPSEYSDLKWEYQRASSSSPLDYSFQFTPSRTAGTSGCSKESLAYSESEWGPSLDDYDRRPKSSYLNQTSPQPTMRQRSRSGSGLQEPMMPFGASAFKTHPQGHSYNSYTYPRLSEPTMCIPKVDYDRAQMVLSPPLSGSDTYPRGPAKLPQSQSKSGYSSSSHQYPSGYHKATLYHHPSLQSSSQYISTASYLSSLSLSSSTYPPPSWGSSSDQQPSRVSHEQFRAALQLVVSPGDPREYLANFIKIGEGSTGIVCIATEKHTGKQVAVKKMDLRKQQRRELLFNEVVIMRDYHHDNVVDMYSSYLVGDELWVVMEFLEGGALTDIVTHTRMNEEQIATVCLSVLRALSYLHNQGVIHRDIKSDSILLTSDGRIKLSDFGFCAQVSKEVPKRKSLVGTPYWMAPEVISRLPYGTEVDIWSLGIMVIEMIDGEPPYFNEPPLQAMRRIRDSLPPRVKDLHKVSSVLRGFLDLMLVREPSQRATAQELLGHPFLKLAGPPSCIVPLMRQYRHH

Proto-oncogene tyrosine-protein kinase Src (Homo sapiens), sequence (P12931 2-536 limits assumed): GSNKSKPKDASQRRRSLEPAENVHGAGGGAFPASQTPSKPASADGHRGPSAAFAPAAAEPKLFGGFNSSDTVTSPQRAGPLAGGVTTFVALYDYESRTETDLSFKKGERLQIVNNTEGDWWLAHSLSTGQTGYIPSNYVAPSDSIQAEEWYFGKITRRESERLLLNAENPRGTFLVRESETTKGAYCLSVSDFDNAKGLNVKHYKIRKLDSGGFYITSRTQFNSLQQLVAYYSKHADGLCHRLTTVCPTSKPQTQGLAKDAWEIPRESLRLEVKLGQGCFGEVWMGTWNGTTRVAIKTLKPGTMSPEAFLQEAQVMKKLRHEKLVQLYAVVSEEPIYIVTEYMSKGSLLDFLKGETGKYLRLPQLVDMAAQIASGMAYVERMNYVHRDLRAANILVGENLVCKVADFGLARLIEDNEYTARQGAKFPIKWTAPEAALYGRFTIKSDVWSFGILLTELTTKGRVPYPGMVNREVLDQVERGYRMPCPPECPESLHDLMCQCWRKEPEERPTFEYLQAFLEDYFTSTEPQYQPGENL
Epidermal growth factor receptor (Homo sapiens), P00533 [G719C], sequence (P00533 whole entry G719C): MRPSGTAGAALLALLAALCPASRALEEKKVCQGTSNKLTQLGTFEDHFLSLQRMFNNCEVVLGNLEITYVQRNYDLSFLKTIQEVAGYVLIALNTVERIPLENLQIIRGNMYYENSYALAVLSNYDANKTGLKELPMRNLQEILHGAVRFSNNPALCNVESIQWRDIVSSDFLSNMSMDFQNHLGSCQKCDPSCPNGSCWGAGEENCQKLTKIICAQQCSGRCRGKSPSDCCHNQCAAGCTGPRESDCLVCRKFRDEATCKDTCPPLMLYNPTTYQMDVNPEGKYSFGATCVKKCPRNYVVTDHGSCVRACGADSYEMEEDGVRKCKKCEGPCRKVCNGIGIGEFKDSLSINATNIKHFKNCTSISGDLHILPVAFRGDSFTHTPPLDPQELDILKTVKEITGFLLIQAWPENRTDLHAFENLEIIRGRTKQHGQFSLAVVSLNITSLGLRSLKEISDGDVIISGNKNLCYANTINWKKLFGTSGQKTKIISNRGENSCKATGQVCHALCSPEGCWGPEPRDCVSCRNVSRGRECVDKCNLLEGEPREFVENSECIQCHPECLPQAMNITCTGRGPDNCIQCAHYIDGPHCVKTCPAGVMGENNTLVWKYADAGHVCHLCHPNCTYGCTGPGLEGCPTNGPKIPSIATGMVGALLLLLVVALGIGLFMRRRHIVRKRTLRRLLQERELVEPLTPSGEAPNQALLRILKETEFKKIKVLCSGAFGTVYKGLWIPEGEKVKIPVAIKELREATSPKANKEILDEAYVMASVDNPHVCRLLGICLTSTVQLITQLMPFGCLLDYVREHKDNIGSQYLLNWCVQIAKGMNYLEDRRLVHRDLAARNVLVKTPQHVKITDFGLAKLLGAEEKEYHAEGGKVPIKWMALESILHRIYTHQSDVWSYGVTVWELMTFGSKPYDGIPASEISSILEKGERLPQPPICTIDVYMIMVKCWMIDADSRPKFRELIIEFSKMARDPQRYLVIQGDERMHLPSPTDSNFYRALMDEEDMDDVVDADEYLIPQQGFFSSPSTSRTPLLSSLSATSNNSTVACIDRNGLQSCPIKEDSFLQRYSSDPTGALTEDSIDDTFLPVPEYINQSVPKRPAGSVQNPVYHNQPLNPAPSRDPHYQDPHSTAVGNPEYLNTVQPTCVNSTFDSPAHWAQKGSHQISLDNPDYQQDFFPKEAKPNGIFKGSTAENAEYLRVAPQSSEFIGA
Mitogen-activated protein kinase kinase kinase 10 (Homo sapiens), sequence (Q02779 whole entry, looked up): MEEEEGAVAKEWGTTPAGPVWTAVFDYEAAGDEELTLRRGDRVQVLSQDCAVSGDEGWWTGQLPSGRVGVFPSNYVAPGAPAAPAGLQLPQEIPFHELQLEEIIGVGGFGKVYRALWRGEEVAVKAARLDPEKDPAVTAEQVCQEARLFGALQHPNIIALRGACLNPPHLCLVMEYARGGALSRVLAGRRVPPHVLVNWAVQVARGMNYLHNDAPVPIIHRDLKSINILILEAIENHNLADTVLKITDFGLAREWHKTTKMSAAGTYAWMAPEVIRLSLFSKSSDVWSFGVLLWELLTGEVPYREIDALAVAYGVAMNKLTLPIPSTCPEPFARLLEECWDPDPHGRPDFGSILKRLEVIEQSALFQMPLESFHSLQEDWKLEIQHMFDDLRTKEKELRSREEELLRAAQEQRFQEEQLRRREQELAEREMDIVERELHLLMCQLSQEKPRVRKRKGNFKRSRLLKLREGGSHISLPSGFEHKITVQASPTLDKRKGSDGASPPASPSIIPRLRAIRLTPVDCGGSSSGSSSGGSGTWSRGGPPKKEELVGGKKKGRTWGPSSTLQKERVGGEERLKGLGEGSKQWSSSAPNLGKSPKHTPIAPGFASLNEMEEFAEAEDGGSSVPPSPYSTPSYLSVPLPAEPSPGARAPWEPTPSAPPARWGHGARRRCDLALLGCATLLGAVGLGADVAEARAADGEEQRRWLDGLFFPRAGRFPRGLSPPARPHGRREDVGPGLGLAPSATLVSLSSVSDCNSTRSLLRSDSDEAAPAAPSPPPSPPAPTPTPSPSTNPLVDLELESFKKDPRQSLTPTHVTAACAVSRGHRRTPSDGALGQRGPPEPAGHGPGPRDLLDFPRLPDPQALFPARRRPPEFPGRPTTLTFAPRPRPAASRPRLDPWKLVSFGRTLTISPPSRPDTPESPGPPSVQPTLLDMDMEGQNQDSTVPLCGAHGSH
Tyrosine-protein kinase Srms (Homo sapiens), sequence (Q9H3Y6 whole entry): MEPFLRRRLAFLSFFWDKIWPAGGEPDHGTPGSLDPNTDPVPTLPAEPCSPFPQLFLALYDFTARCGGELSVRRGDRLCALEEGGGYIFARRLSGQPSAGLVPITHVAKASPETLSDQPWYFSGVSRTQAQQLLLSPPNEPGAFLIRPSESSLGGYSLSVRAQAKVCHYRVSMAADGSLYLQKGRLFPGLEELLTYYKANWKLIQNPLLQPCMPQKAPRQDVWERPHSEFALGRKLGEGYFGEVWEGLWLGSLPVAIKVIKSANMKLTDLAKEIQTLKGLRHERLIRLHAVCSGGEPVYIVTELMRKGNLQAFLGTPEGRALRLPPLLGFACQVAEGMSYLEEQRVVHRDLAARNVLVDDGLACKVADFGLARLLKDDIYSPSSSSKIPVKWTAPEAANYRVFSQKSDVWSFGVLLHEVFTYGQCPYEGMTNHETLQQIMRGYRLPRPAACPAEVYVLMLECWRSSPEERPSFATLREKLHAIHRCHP
Ephrin type-A receptor 5 (Homo sapiens), sequence (P54756 whole entry): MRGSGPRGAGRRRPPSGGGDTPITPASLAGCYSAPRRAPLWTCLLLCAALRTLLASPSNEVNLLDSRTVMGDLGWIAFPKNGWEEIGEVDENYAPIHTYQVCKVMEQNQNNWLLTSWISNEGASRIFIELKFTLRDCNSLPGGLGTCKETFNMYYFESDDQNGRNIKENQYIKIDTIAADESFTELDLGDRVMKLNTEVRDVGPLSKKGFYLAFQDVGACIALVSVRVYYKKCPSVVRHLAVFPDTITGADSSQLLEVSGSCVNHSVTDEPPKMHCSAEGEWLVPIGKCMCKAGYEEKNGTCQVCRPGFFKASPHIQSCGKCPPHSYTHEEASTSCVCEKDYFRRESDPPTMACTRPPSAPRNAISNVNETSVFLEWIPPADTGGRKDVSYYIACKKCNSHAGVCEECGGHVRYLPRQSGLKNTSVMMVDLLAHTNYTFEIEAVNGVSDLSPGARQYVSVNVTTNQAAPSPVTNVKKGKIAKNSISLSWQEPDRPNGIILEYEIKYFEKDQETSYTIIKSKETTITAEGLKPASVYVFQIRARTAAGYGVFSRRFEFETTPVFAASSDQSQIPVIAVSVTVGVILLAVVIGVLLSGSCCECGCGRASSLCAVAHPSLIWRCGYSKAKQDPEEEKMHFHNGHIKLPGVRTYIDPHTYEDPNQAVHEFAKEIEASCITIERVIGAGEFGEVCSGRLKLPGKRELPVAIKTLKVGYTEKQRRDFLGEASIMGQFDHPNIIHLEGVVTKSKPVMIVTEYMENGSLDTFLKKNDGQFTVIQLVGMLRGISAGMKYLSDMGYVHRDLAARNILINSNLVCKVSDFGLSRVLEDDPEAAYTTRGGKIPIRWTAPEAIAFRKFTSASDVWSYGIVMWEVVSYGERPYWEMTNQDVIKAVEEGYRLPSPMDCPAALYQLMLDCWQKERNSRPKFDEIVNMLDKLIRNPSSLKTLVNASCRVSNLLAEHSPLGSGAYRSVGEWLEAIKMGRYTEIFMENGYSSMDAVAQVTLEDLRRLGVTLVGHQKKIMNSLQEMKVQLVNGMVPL

SMILES	inhibition [1]	inhibition [2]	inhibition [3]	inhibition [4]	inhibition [5]	inhibition [7]	inhibition [8]	inhibition [9]	inhibition [10]	inhibition [11]	inhibition [12]	inhibition [13]	inhibition [14]	inhibition [6]
CN1CCN(c2ccc(-c3cnc4c(c3)N(Cc3cc(Cl)ccc3C(F)(F)F)CCN4)cn2)CC1	< 50%	< 50%	< 50%	98%	< 50%	< 50%	< 50%	< 50%	< 50%	< 50%	< 50%	< 50%	< 50%	< 50%
O=C(O)c1ccc(-c2cnc3c(c2)N(Cc2cc(Cl)ccc2C(F)(F)F)CCN3)cc1	< 50%	< 50%	91.7%	< 50%	< 50%	–	< 50%	< 50%	–	< 50%	–	80.2%	< 50%	< 50%
COC1CCN(C(=O)c2ccc(-c3cnc4c(c3)N(Cc3cc(Cl)ccc3C(F)(F)F)CCN4)cc2)CC1	< 50%	< 50%	73.8%	85.6%	< 50%	–	< 50%	< 50%	< 50%	< 50%	–	< 50%	< 50%	< 50%
CN1CCN(c2ccc(-c3cnc4c(c3)N(Cc3cc(F)ccc3F)CCN4)cn2)CC1	< 50%	< 50%	< 50%	96.7%	< 50%	< 50%	< 50%	< 50%	< 50%	< 50%	< 50%	< 50%	< 50%	< 50%
CN1CCN(c2ccc(-c3cnc4c(c3)N(Cc3c(F)ccc(F)c3Cl)CCN4)cn2)CC1	< 50%	< 50%	< 50%	97%	< 50%	< 50%	< 50%	< 50%	< 50%	< 50%	< 50%	< 50%	< 50%	< 50%
O=C(c1ccc(-c2cnc3c(c2)N(Cc2cc(Cl)ccc2C(F)(F)F)CCN3)cc1)N1CCCCC1	< 50%	< 50%	< 50%	< 50%	< 50%	–	< 50%	< 50%	–	< 50%	–	< 50%	< 50%	< 50%

Continued, in another order:

inhibition [1]	inhibition [2]	inhibition [3]	inhibition [4]	inhibition [5]	inhibition [7]	inhibition [8]	inhibition [9]	inhibition [10]	inhibition [11]	inhibition [12]	inhibition [13]	inhibition [14]	SMILES	inhibition [6]
< 50%	< 50%	92.4%	83.4%	< 50%	–	< 50%	< 50%	< 50%	< 50%	–	69.5%	< 50%	O=C(c1ccc(-c2cnc3c(c2)N(Cc2cc(Cl)ccc2C(F)(F)F)CCN3)cc1)N1CCC(N2CCCC2)CC1	< 50%
< 50%	< 50%	< 50%	99%	< 50%	< 50%	< 50%	< 50%	< 50%	< 50%	< 50%	68%	< 50%	FC(F)(F)c1ccc(Cl)cc1CN1CCNc2ncc(-c3ccnc(N4CCNCC4)c3)cc21	< 50%
< 50%	< 50%	< 50%	98%	< 50%	< 50%	< 50%	< 50%	< 50%	< 50%	< 50%	68%	< 50%	CC(=O)N1CCN(c2cc(-c3cnc4c(c3)N(Cc3cc(Cl)ccc3C(F)(F)F)CCN4)ccn2)CC1	< 50%
< 50%	< 50%	< 50%	98%	< 50%	< 50%	< 50%	< 50%	< 50%	< 50%	< 50%	< 50%	< 50%	CN1CCN(c2ccc(-c3cnc4c(c3)N(Cc3cc(Cl)ccc3Cl)CCN4)cn2)CC1	< 50%
